# Experimental data as given in publication PMC4716540 (British Journal of Cancer, 2015).
# Several values for one entry are separate records, joined by “and”; a condition that tells them apart may be missing. Equal values may be shown once.
# Columns and labels:
# [1] = tested on: Hsp70 in peripheral blood mononuclear cells (PBMCs); assay: Hsp70 levels in PBMCs by western blot as biomarker for Hsp90 inhibition; assay type: in vivo, human
# In short: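 Patients with relapsed/refractory B-cell malignancies received the test compound by 1-h IV infusion on days 1–5 of a 14-day cycle (cohorts 14–176 mg m⁻², 3+3 design). Hsp70 was measured by western blot at an independent central laboratory, as change from baseline, and summarised descriptively by dose level.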
# primary myeloma cells = settings: in the presence of bone marrow stromal cells; ref Juliger et al, 2008; cited from earlier work
# [2] = tested on: relapsed/refractory MM and NHL; assay: Tumour response by standard criteria for MM and NHL; assay type: in vivo, human; settings: for Duration of sustained SD: one patient
# In short: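 Best tumour response was assessed over all cycles of single-agent treatment. The agent was given by 1-h IV infusion on days 1–5 of each 14-day cycle, at 14–176 mg m⁻². Treatment continued for up to 12 months or until progression, unacceptable toxicity or withdrawal. Intrapatient escalation was allowed after at least two cycles. Chemotherapy, radiotherapy and corticosteroids were excluded. Responses were summarised descriptively by dose level.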
# [3] = Plasma pharmacokinetics of KW-2478; assay type: in vivo, human
# Hsp90 = settings: ref Nakashima et al, 2010; Ishii et al, 2012; cited from earlier work
# [4] = 25 evaluable patients, all doses
# [5] = 14 mg m^–2 iv, day 1, n=3, mean±s.d.
# [6] = 14 mg m^–2 iv, day 5, n=3, mean±s.d.
# [7] = 28 mg m^–2 iv, day 1, n=3, mean±s.d.
# [8] = 28 mg m^–2 iv, day 5, n=3, mean±s.d.
# [9] = 47 mg m^–2 iv, day 1, n=3, mean±s.d.
# [10] = 47 mg m^–2 iv, day 5, n=2, mean±s.d.
# [11] = 71 mg m^–2 iv, day 1, n=3, mean±s.d.
# [12] = 71 mg m^–2 iv, day 5, n=2, mean±s.d.
# [13] = 99 mg m^–2 iv, day 1, n=3, mean±s.d.
# [14] = 99 mg m^–2 iv, day 5, n=3, mean±s.d.
# [15] = 132 mg m^–2 iv, day 1, n=6, mean±s.d.
# [16] = 132 mg m^–2 iv, day 5, n=6, mean±s.d.
# [17] = 176 mg m^–2 iv, day 1, n=6, mean±s.d.
# [18] = 176 mg m^–2 iv, day 5, n=5, mean±s.d.
structure (smiles),measurement,setting,value
CCc1c(O)cc(O)c(C(=O)c2ccc(OCCN3CCOCC3)c(OC)c2)c1CC(=O)N(CCOC)CCOC [KW-2478],Hsp70 induction above baseline in PBMCs,"[1]; doses ⩾71 mg m^–2, 8 h after dosing on days 1 and 5",≥ 25%
same,Doses at which Hsp70 levels in PBMCs increased (target inhibition inferred),[1]; western blot,≥ 71 mg m^–2
same,Activity against primary myeloma cells,primary myeloma cells,retained
same,"Progressive disease, MM patients",[2]; 21 evaluable MM patients,4.8%
same,"Stable disease (SD), MM patients",[2]; 21 evaluable MM patients,95.2%
same,Evaluable patients with stable disease (disease stabilisation rate),[2]; [4],96%
same,Overall disease control rate,[2]; [4],96.0%
same,Patients with SD lasting ⩾3 months,[2]; all doses,Eight
same,Patients with SD lasting ⩾6 months (free of disease progression),[2]; all doses,five
same,Complete or partial responses,[2]; best tumour response over all cycles,No patients achieved complete or partial responses
same,"Stable disease (SD), NHL patients",[2]; four evaluable NHL patients,100%
same,Duration of response,"[2]; individual patient, MM, 99 mg m^–2",3.1 months
same,Duration of response,"[2]; individual patient, NHL, 99 mg m^–2",1.5 months
same,Duration of response,"[2]; individual patient, NHL, 176 mg m^–2",1.3 months
same,Duration of response,"[2]; individual patients, MM, 14 mg m^–2",1 months and 1.4 months
same,Duration of response,"[2]; individual patients, MM, 28 mg m^–2",11.3 months and 0.8 months and 1.8 months
same,Duration of response,"[2]; individual patients, MM, 47 mg m^–2",1.3 months and 1 months
same,Duration of response,"[2]; individual patients, MM, 71 mg m^–2",1.1 months and 5.1 months
same,Duration of response,"[2]; individual patients, MM, 132 mg m^–2",1.4 months and 8.8 months and 12.9 months
same,Duration of response,"[2]; individual patients, MM, 176 mg m^–2",3.5 months and 1.3 months and 11.9 months and 2 months
same,Duration of response,"[2]; individual patients, NHL, 132 mg m^–2",1.4 months and 8.2 months
same,Duration of sustained SD,[2]; 132 mg m^–2 cohort,12.9 months
same,Duration of sustained SD,[2]; 176 mg m^–2 cohort,11.9 months
same,AUC0–t,[3]; [5],819±403 ng h^–1 ml^–1
same,AUC0–∞,[3]; [5],992±497 ng h^–1 ml^–1
same,CL (total plasma clearance),[3]; [5],28.9±11.1 l h^–1
same,Cmax,[3]; [5],645±306 ng ml^–1
same,kel (elimination rate constant),[3]; [5],0.11 ± 0.01 h⁻¹
same,t½ (terminal half-life),[3]; [5],6.05 ± 0.37 h
same,AUC0–t,[3]; [6],844±445 ng h^–1 ml^–1
same,Cmax,[3]; [6],656±342 ng ml^–1
same,AUC0–t,[3]; [7],1935±848 ng h^–1 ml^–1
same,AUC0–∞,[3]; [7],2353±1117 ng h^–1 ml^–1
same,CL (total plasma clearance),[3]; [7],23.1±15.9 l h^–1
same,Cmax,[3]; [7],1620±556 ng ml^–1
same,kel (elimination rate constant),[3]; [7],0.11 ± 0.02 h⁻¹
same,t½ (terminal half-life),[3]; [7],6.48 ± 0.96 h
same,AUC0–t,[3]; [8],1639±768 ng h^–1 ml^–1
same,Cmax,[3]; [8],1320±531 ng ml^–1
same,AUC0–t,[3]; [9],2325±652 ng h^–1 ml^–1
same,AUC0–∞,[3]; [9],2758±891 ng h^–1 ml^–1
same,CL (total plasma clearance),[3]; [9],34.9±8.35 l h^–1
same,Cmax,[3]; [9],1990±236 ng ml^–1
same,kel (elimination rate constant),[3]; [9],0.11 ± 0.01 h⁻¹
same,t½ (terminal half-life),[3]; [9],6.60 ± 0.69 h
same,AUC0–t,[3]; [10],2334±532 ng h^–1 ml^–1
same,Cmax,[3]; [10],1705±785 ng ml^–1
same,AUC0–t,[3]; [11],2798±432 ng h^–1 ml^–1
same,AUC0–∞,[3]; [11],3197±400 ng h^–1 ml^–1
same,CL (total plasma clearance),[3]; [11],43.0±6.80 l h^–1
same,Cmax,[3]; [11],2620±585 ng ml^–1
same,kel (elimination rate constant),[3]; [11],0.11 ± 0.02 h⁻¹
same,t½ (terminal half-life),[3]; [11],6.29 ± 0.93 h
same,AUC0–t,[3]; [12],3681±497 ng h^–1 ml^–1
same,Cmax,[3]; [12],2675±49.5 ng ml^–1
same,AUC0–t,[3]; [13],4220±1251 ng h^–1 ml^–1
same,AUC0–∞,[3]; [13],4826±1504 ng h^–1 ml^–1
same,CL (total plasma clearance),[3]; [13],42.7±12.5 l h^–1
same,Cmax,[3]; [13],3400±876 ng ml^–1
same,kel (elimination rate constant),[3]; [13],0.12 ± 0.003 h⁻¹
same,t½ (terminal half-life),[3]; [13],5.83 ± 0.14 h
same,AUC0–t,[3]; [14],3673±932 ng h^–1 ml^–1
same,Cmax,[3]; [14],2977±610 ng ml^–1
same,AUC0–t,[3]; [15],6910±1864 ng h^–1 ml^–1
same,CL (total plasma clearance),[3]; [15],35.0±9.99 l h^–1
same,Cmax,[3]; [15],5410±1622 ng ml^–1
same,kel (elimination rate constant),[3]; [15],0.12 ± 0.01 h⁻¹
same,t½ (terminal half-life),[3]; [15],5.71 ± 0.61 h
same,AUC0–t,[3]; [16],7262±1331 ng h^–1 ml^–1
same,Cmax,[3]; [16],5972±940 ng ml^–1
same,CL (total plasma clearance),[3]; [17],32.8±10.7 l h^–1
same,Cmax,[3]; [17],6838±1961 ng ml^–1
same,kel (elimination rate constant),[3]; [17],0.13 ± 0.01 h⁻¹
same,t½ (terminal half-life),[3]; [17],5.43 ± 0.39 h
same,AUC0–t,[3]; [18],8355±2496 ng h^–1 ml^–1
same,Cmax,[3]; [18],6062±1411 ng ml^–1
same,"Mean t½, range across dose levels",[3]; 14–176 mg m^–2,5.4 to 6.6 h
same,"Total CL, range of means across dose levels",[3]; 14–176 mg m^–2,23.1–43.0 l h^–1
same,Manner of plasma concentration decline,"[3]; after end of infusion, rapid distribution phase and slower elimination phase",biphasic
same,Mean Cmax and AUC values in relation to dose,[3]; days 1 and 5,increased linearly in relation to dose
same,"Accumulation from days 1 to 5 (Cmax, AUC)",[3]; once daily days 1–5,no relevant accumulation
same,Terminal half-life,"[3]; plasma, iv infusion over 1 h",~6 h
same,Binding affinity to Hsp90,Hsp90,high binding affinity
